This note sets out measurements from ChEMBL document CHEMBL1159001, “Isolation, purification, and cytotoxicity of 5-methoxypodophyllotoxin, a lignan from a root culture of Linum flavum” (1992).

The nature of experiment [1]: Cytotoxicity against mouse EAT cells after 4 days by trypan blue assay. It counts as functional. Particulars: 96 h, read-out: ED50 (the source's name). The method, boiled down:
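Murine Ehrlich ascites tumor cells grown in suspension in RPMI 1640 with 10% fetal calf serum, streptomycin and penicillin G (doubling time 12–14 h). Exponential-phase cells, viability >95% by trypan blue. Lignans came from 0.5 or 5 mM 96% EtOH stocks, in 24 twofold dilutions. 2000 viable cells/well, incubated 4 days at 37°, 5% CO2. Sedimented pellet diameters were compared visually with untreated wells, and ED50 derived as 50% growth inhibition.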

In experiment [2] the test system is HeLa. The experiment in a line: Cytotoxicity against human HeLa cells after 4 days by trypan blue assay. The note with it: 96 h, read-out: ED50 (the source's name). It counts as functional. In outline:
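HeLa cells cultured in Joklik's MEM with 10% fetal calf serum, streptomycin and penicillin G (doubling time ca. 24 h). Exponentially growing cells with >95% trypan-blue viability. Lignans were taken from 0.5 or 5 mM stocks in 96% EtOH, and 24 twofold dilutions were made in medium. 2000 cells/well, 4 days at 37°, 5% CO2. Growth was scored visually by pellet diameter against untreated controls, and ED50 (50% growth inhibition) calculated.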

Converted amounts (≈) assume the structure as drawn.

With `COc1cc([C@@H]2c3cc4c(cc3[C@@H](O[C@@H]3O[C@@H]5CO[C@@H](C)O[C@H]5[C@H](O)[C@H]3O)[C@H]3COC(=O)[C@H]23)OCO4)cc(OC)c1O` [ETOPOSIDE], the EC50 in experiment [1] came out at 1.1 µg/mL (≈ 1.87 µM); in experiment [2], 7.9 µg/mL (≈ 13.4 µM).

As to `COc1cc([C@@H]2c3cc4c(cc3[C@H](O)[C@H]3COC(=O)[C@H]23)OCO4)cc(OC)c1OC` [PODOFILOX], the EC50 came to 42.8 µg/mL (≈ 103 µM) in experiment [1] and 20.5 µg/mL (≈ 49.5 µM) in experiment [2].

`COc1cc([C@@H]2c3cc4c(cc3[C@H](O[C@@H]3O[C@H](CO)[C@@H](O)[C@H](O)[C@H]3O)[C@H]3COC(=O)[C@H]23)OCO4)cc(OC)c1OC`: the figures for the EC50 in experiment [1] and in experiment [2] were 30 µg/mL (≈ 52 µM) and 21.8 µg/mL (≈ 37.8 µM), respectively.

Regarding `COc1cc([C@@H]2c3cc4c(c(OC)c3[C@H](O)[C@H]3COC(=O)[C@H]23)OCO4)cc(OC)c1OC`, the results for the EC50 in experiment [1] and in experiment [2] were 32 µg/mL (≈ 72 µM) and 22 µg/mL (≈ 49.5 µM), respectively.

As to `COc1cc([C@@H]2c3cc4c(cc3[C@@H](O[C@@H]3O[C@@H]5CO[C@@H](c6cccs6)O[C@H]5[C@H](O)[C@H]3O)[C@H]3COC(=O)[C@H]23)OCO4)cc(OC)c1O` [TENIPOSIDE], the EC50 amounted to 0.06 µg/mL (≈ 0.0914 µM) in experiment [1] and 0.3 µg/mL (≈ 0.457 µM) in experiment [2].
